Results published in ChEMBL document CHEMBL4152260, “Design, synthesis and biological evaluation of novel quinazoline-2,4-diones conjugated with different amino acids as potential chitin synthase inhibitors” (Eur J Med Chem, 2018).
In brackets after ≈: the same amount, converted by molar mass.

Experiments:
[1] = system: Saccharomyces cerevisiae; experiment: Inhibition of yeast chitin synthase at 300 ug/ml using UDP-GlcNAc as substrate measured after 1 hr relative to control
How it was run: (§1)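 Membrane CHS from S. cerevisiae CGMCC2.145 (YPAD, 30 °C, 48 h; sonication; 55000 g pellet in Tris/33% glycerol). Wells coated with WGA and blocked with BSA. Reaction in pH 6.8 Tris-maleate with 40 mM GlcNAc, 2 mM UDP-GlcNAc, 37 °C, 1 h. Product detected with WGA-HRP and TMB/H2O2, A450. Test solutions 300–18.75 μg/mL. Inhibition = (B0−Bn)/(B0−OD0); IC50 from log c plot.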

[2] = system: Aspergillus fumigatus; experiment: Antifungal activity against Aspergillus fumigatus GIMCC 3.19 measured after 24 hrs; format: functional; settings: GIMCC 3.19, 24 h
[3] = system: Aspergillus flavus; experiment: Antifungal activity against Aspergillus flavus ATCC 16870 measured after 24 hrs; format: functional; settings: ATCC 16870, 24 h
[4] = system: Cryptococcus neoformans; experiment: Antifungal activity against Cryptococcus neoformans ATCC 32719 measured after 24 hrs; format: functional; settings: ATCC 32719, 24 h
[5] = system: Candida albicans; experiment: Antifungal activity against Candida albicans ATCC 76615 measured after 24 hrs; format: functional; settings: ATCC 76615, 24 h
[6] = system: Candida albicans; experiment: Antifungal activity against Candida albicans ATCC 76615 measured after 48 hrs by two-dimensional broth microdilution checkboard method; format: functional; settings: ATCC 76615, 48 h
How it was run: (§2)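 MICs of each agent alone re-determined in the checkerboard run. Two-dimensional broth microdilution per CLSI M27-A3, 35 °C for 48 h, each test performed twice (duplicate).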

[7] = system: Aspergillus flavus; experiment: Antifungal activity against Aspergillus flavus ATCC 16870 measured after 48 hrs by two-dimensional broth microdilution checkboard method; format: functional; settings: ATCC 16870, 48 h; how it was run: as §2
[8] = system: Aspergillus fumigatus; experiment: Antifungal activity against Aspergillus fumigatus GIMCC 3.19 measured after 48 hrs by two-dimensional broth microdilution checkboard method; format: functional; settings: GIMCC 3.19, 48 h; how it was run: as §2
[9] = system: Cryptococcus neoformans; experiment: Antifungal activity against Cryptococcus neoformans ATCC 32719 measured after 48 hrs by two-dimensional broth microdilution checkboard method; format: functional; settings: ATCC 32719, 48 h; how it was run: as §2
[10] = Inhibition of yeast chitin synthase using UDP-GlcNAc as substrate measured after 1 hr; set-up: species or system Saccharomyces cerevisiae; how it was run: as §1
[11] = system: Candida albicans; experiment: Synergistic antifungal activity against Candida albicans ATCC 76615 measured after 48 hrs in presence of fluconazole by two-dimensional broth microdilution checkboard method; format: functional; settings: ATCC 76615, 48 h
How it was run: (§3)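 Two-dimensional broth microdilution checkerboard combining test agent with fluconazole per CLSI M27-A3, 35 °C for 48 h, duplicate runs. Combination MICs read. FIC index = MIC_A(comb)/MIC_A(alone) + MIC_B(comb)/MIC_B(alone). Interaction classed synergistic ≤0.5, indifferent >0.5–4, antagonistic >4.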

[12] = system: Aspergillus flavus; experiment: Synergistic antifungal activity against Aspergillus flavus ATCC 16870 measured after 48 hrs in presence of fluconazole by two-dimensional broth microdilution checkboard method; format: functional; settings: ATCC 16870, 48 h; how it was run: as §3
[13] = system: Aspergillus fumigatus; experiment: Synergistic antifungal activity against Aspergillus fumigatus GIMCC 3.19 measured after 48 hrs in presence of fluconazole by two-dimensional broth microdilution checkboard method; format: functional; settings: GIMCC 3.19, 48 h; how it was run: as §3
[14] = system: Cryptococcus neoformans; experiment: Synergistic antifungal activity against Cryptococcus neoformans ATCC 32719 measured after 48 hrs in presence of fluconazole by two-dimensional broth microdilution checkboard method; format: functional; settings: ATCC 32719, 48 h; how it was run: as §3
[15] = system: Candida albicans; experiment: Synergistic antifungal activity against Candida albicans ATCC 76615 assessed as fluconazole MIC mesured after 48 hrs by two-dimensional broth microdilution checkboard method; format: functional; settings: ATCC 76615, 48 h; how it was run: as §3
[16] = system: Aspergillus flavus; experiment: Synergistic antifungal activity against Aspergillus flavus ATCC 16870 assessed as fluconazole MIC mesured after 48 hrs by two-dimensional broth microdilution checkboard method; format: functional; settings: ATCC 16870, 48 h; how it was run: as §3
[17] = system: Aspergillus fumigatus; experiment: Synergistic antifungal activity against Aspergillus fumigatus GIMCC 3.19 assessed as fluconazole MIC mesured after 48 hrs by two-dimensional broth microdilution checkboard method; format: functional; settings: GIMCC 3.19, 48 h; how it was run: as §3
[18] = system: Cryptococcus neoformans; experiment: Synergistic antifungal activity against Cryptococcus neoformans ATCC 32719 assessed as fluconazole MIC mesured after 48 hrs by two-dimensional broth microdilution checkboard method; format: functional; settings: ATCC 32719, 48 h; how it was run: as §3
[19] = system: Candida albicans; experiment: Synergistic antifungal activity against Candida albicans ATCC 76615 assessed as FIC index measured after 48 hrs in presence of fluconazole by two-dimensional broth microdilution checkboard method; format: functional; how it was run: as §3
[20] = system: Aspergillus flavus; experiment: Synergistic antifungal activity against Aspergillus flavus ATCC 16870 assessed as FIC index measured after 48 hrs in presence of fluconazole by two-dimensional broth microdilution checkboard method; format: functional; how it was run: as §3
[21] = system: Aspergillus fumigatus; experiment: Synergistic antifungal activity against Aspergillus fumigatus GIMCC 3.19 assessed as FIC index measured after 48 hrs in presence of fluconazole by two-dimensional broth microdilution checkboard method; format: functional; how it was run: as §3
[22] = system: Cryptococcus neoformans; experiment: Synergistic antifungal activity against Cryptococcus neoformans ATCC 32719 assessed as FIC index measured after 48 hrs in presence of fluconazole by two-dimensional broth microdilution checkboard method; format: functional; how it was run: as §3

Compound	inhibition [1]	MIC [2]	MIC [3]	MIC [4]	MIC [5]	also measured
Cn1c(=O)n(CC(=O)N[C@@H](Cc2ccccc2)C(=O)O)c(=O)c2ccccc21	50.5%	> 1340 µM	> 1340 µM	> 1340 µM	> 1340 µM	
Cn1c(=O)n(CC(=O)N[C@@H](Cc2c[nH]c3ccccc23)C(=O)O)c(=O)c2ccccc21	43.8%	> 1210 µM	600 µM (≈ 252 µg/mL)	600 µM (≈ 252 µg/mL)	> 1210 µM	
CC(C)[C@H](NC(=O)Cn1c(=O)c2ccccc2n(C)c1=O)C(=O)O	18.5%	760 µM (≈ 253 µg/mL)	> 1530 µM	760 µM (≈ 253 µg/mL)	> 1530 µM	
CSCC[C@H](NC(=O)Cn1c(=O)c2ccccc2n(C)c1=O)C(=O)O	43.1%	1400 µM (≈ 512 µg/mL)	> 1400 µM	700 µM (≈ 256 µg/mL)	> 1400 µM	
CC(C)C[C@H](NC(=O)Cn1c(=O)c2ccccc2n(C)c1=O)C(=O)O	52.8%	730 µM (≈ 254 µg/mL)	> 1470 µM	> 1470 µM	> 1470 µM	
OC(Cn1cncn1)(Cn1cncn1)c1ccc(F)cc1F [FLUCONAZOLE]		50 µM (≈ 15.3 µg/mL)	100 µM (≈ 30.6 µg/mL)	100 µM (≈ 30.6 µg/mL)	200 µM (≈ 61.3 µg/mL)	MIC [6]: 104 µM (≈ 31.9 µg/mL); MIC [7]: 104 µM (≈ 31.9 µg/mL); MIC [8]: 209 µM (≈ 64 µg/mL); MIC [9]: 104 µM (≈ 31.9 µg/mL)
Cn1c(=O)n(CC(=O)NCCCC(=O)O)c(=O)c2ccccc21	68.2%	800 µM (≈ 255 µg/mL)	1600 µM (≈ 511 µg/mL)	800 µM (≈ 255 µg/mL)	1600 µM (≈ 511 µg/mL)	IC50 [10]: 300 µM
CCC(NC(=O)Cn1c(=O)c2ccccc2n(C)c1=O)C(=O)O (centres undefined)	13.2%	800 µM (≈ 255 µg/mL)	1600 µM (≈ 511 µg/mL)	800 µM (≈ 255 µg/mL)	> 1600 µM	
Cn1c(=O)n(CC(=O)N[C@@H](CO)C(=O)O)c(=O)c2ccccc21	56.2%	790 µM (≈ 254 µg/mL)	1590 µM (≈ 511 µg/mL)	> 1590 µM	> 1590 µM	
Cn1c(=O)n(CC(=O)NCCC(=O)O)c(=O)c2ccccc21	47.5%	830 µM (≈ 253 µg/mL)	1670 µM (≈ 510 µg/mL)	830 µM (≈ 253 µg/mL)	1670 µM (≈ 510 µg/mL)	
C[C@@H](NC(=O)Cn1c(=O)c2ccccc2n(C)c1=O)C(=O)O	47.8%	830 µM (≈ 253 µg/mL)	830 µM (≈ 253 µg/mL)	830 µM (≈ 253 µg/mL)	1670 µM (≈ 510 µg/mL)	
Cn1c(=O)n(CC(=O)N[C@@H](Cc2cnc[nH]2)C(=O)O)c(=O)c2ccccc21	61.5%	1370 µM (≈ 509 µg/mL)	> 1370 µM	680 µM (≈ 253 µg/mL)	> 1370 µM	IC50 [10]: 300 µM
Cn1c(=O)n(CC(=O)N2CCC[C@H]2C(=O)O)c(=O)c2ccccc21	75.5%	770 µM (≈ 255 µg/mL)	1540 µM (≈ 510 µg/mL)	770 µM (≈ 255 µg/mL)	> 1540 µM	IC50 [10]: 180 µM; MIC [6]: 773 µM (≈ 256 µg/mL); MIC [7]: 773 µM (≈ 256 µg/mL); MIC [8]: 1540 µM (≈ 512 µg/mL); MIC [9]: 773 µM (≈ 256 µg/mL); MIC [11]: 386 µM; MIC [12]: 193 µM; MIC [13]: 1540 µM; MIC [14]: 386 µM; MIC [15]: 13 µM; MIC [16]: 7 µM; MIC [17]: 13 µM; MIC [18]: 104 µM; fractional inhibitory concentration index (FICI) [19]: 0.625; fractional inhibitory concentration index (FICI) [20]: 0.3125; fractional inhibitory concentration index (FICI) [21]: 1.0625; fractional inhibitory concentration index (FICI) [22]: 1.5
Cn1c(=O)n(CC(=O)NC(Cc2ccc(OC(=O)Cn3c(=O)c4ccccc4n(C)c3=O)cc2)C(=O)O)c(=O)c2ccccc21 (centres undefined)	65.3%	410 µM (≈ 252 µg/mL)	410 µM (≈ 252 µg/mL)	410 µM (≈ 252 µg/mL)	830 µM (≈ 509 µg/mL)	IC50 [10]: 166 µM; MIC [6]: 417 µM (≈ 256 µg/mL); MIC [7]: 417 µM (≈ 256 µg/mL); MIC [8]: 834 µM (≈ 512 µg/mL); MIC [9]: 417 µM (≈ 256 µg/mL); MIC [11]: 417 µM; MIC [12]: 209 µM; MIC [13]: 209 µM; MIC [14]: 26 µM; MIC [15]: 13 µM; MIC [16]: 26 µM; MIC [17]: 52 µM; MIC [18]: 52 µM; fractional inhibitory concentration index (FICI) [19]: 1.125; fractional inhibitory concentration index (FICI) [20]: 0.625; fractional inhibitory concentration index (FICI) [21]: 0.3125; fractional inhibitory concentration index (FICI) [22]: 0.5625
Cn1c(=O)n(CC(=O)NCC(=O)O)c(=O)c2ccccc21	22.6%	> 1750 µM	870 µM (≈ 253 µg/mL)	870 µM (≈ 253 µg/mL)	> 1750 µM	
